Assay results: ChEMBL document CHEMBL5653630, “Activation of the p53-MDM4 regulatory axis defines the anti-tumour response to PRMT5 inhibition through its role in regulating cellular splicing” (Sci Rep, 2018)
Each block holds one molecule with its values, some of them ahead of it. Active and inactive are the calls of the source. No cut-off for these calls is given here.

Experiments:
MCF7 = assay: Induction of cell cycle arrest in human MCF7 cells assessed as increase in sub-2N cell population measured upto 5000 nM measured for 7 to 10 days by propidium iodide staining based flow cytometric analysis; assay type: functional; conditions: time 7-10 day
Z-138 [1] = assay: In vivo inhibition of PRMT5 in human Z138 cells xenografted in mouse assessed as increase in SESN1 expression at 100 mg/kg, po BID measured for 7 days; assay type: functional, organism-based; conditions: time 7.0 day
[2] = biological target: Apoptosis regulator BAX (Homo sapiens) (UniProt Q07812); assay: In vivo inhibition of PRMT5 in human Z138 cells xenografted in mouse assessed as increase in BAX expression at 100 mg/kg, po BID measured for 7 days; assay type: functional, organism-based; conditions: Z-138, time 7.0 day
Chain of Apoptosis regulator BAX (Homo sapiens) (Q07812 whole entry): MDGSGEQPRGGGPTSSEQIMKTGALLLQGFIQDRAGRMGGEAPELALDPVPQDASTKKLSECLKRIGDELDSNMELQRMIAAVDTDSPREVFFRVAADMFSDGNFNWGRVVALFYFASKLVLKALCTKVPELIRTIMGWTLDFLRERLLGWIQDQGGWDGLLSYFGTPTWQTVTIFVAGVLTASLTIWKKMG

JeKo-1 = assay: Induction of cell cycle arrest in human JeKo-1 cells assessed as increase in 2n cell population measured upto 5000 nM measured for 3 days by propidium iodide staining based flow cytometric analysis; assay type: functional; conditions: time 3.0 day
Hs 695T = assay: Antiproliferative activity against human Hs 695T cells assessed as cell growth inhibition incubated for 10 days; assay type: functional; conditions: 240 h, time 10 day
Summary of the method: (§1)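 Eurofins panel, 384-well. Cells kept in RPMI-1640 with 10% FBS, 2 mM L-alanyl-L-glutamine and 1 mM Na pyruvate, or in a special medium, at 37°C under 5% CO2. Compound added 24 h after seeding as 10 concentrations in 3.16-fold steps, 0.1% DMSO final. Medium replaced and compound re-dosed at 168 h. After 240 h, cells fixed and nuclei stained for imaging. gIC50 = growth midway between untreated cells and time-zero count.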

C-4-II = assay: Antiproliferative activity against human C-4-II cells assessed as cell growth inhibition incubated for 10 days; assay type: functional; conditions: 240 h, time 10 day
Summary of the method: (§2)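 Cells kept in RPMI-1640 with 10% FBS, 2 mM L-alanyl-L-glutamine and 1 mM Na pyruvate (or a special medium) at 37°C, 5% CO2. Compound added 24 h after seeding, 10 concentrations in 3.16-fold dilution, 0.1% DMSO final. Medium replaced and cells re-dosed at 168 h; 240 h incubation. Nuclei fixed, dye-stained and imaged. gIC50 = growth midway between untreated and time-zero cell counts, from a 4-parameter fit.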

CGTH-W-1 = assay: Antiproliferative activity against human CGTH-W-1 cells assessed as cell growth inhibition incubated for 10 days; assay type: functional; conditions: CGTH-W-1, 240 h, time 10 day; summary of the method: as §2
NCI-H446 = assay: Antiproliferative activity against human NCI-H446 cells assessed as cell growth inhibition incubated for 10 days; assay type: functional; conditions: NCI-H446, 240 h, time 10 day
YAPC = assay: Antiproliferative activity against human YAPC cells assessed as cell growth inhibition incubated for 10 days; assay type: functional; conditions: 240 h, time 10 day
SW982 = assay: Antiproliferative activity against human SW982 cells assessed as cell growth inhibition incubated for 10 days; assay type: functional; conditions: SW982, 240 h, time 10 day
Z-138 [3] = assay: Induction of cell cycle arrest in p53 knockout human Z138 cells assessed as accumulation of cells at G1 phase at 50 to 500 nM incubated for 4 days; assay type: functional, cell-based; conditions: dose 50-500 nM, time 4.0 day
ARH-77 = assay: Antiproliferative activity against human ARH-77 cells assessed as cell growth inhibition incubated for 10 days; assay type: functional; conditions: ARH-77, 240 h, time 10 day; summary of the method: as §2
SK-OV-3 = assay: Antiproliferative activity against human SK-OV-3 cells assessed as cell growth inhibition incubated for 10 days; assay type: functional; conditions: SK-OV-3, 240 h, time 10 day
U-937 = assay: Antiproliferative activity against human U-937 cells assessed as cell growth inhibition incubated for 6 days by celltiter-glo assay; assay type: functional; conditions: U-937, 144 h, time 6 day
Summary of the method: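 Cells seeded in 384-well plates at an optimized density and held 24 h. CellTiter-Glo luminescence read at Day 0 and Day 6. Four-parameter fit. gIC50 = midpoint of the growth window between DMSO and T0. Curves required ≥1.5 population doublings.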

CAKI-1 = assay: Antiproliferative activity against human CAKI-1 cells assessed as cell growth inhibition incubated for 10 days; assay type: functional; conditions: CAKI-1, 240 h, time 10 day; summary of the method: as §2
SK-MEL-1 = assay: Antiproliferative activity against human SK-MEL-1 cells assessed as cell growth inhibition incubated for 10 days; assay type: functional; conditions: SK-MEL-1, 240 h, time 10 day
SNU1 = assay: Antiproliferative activity against human SNU1 cells assessed as cell growth inhibition incubated for 10 days; assay type: functional; conditions: SNU1, 240 h, time 10 day
CFPAC-1 = assay: Antiproliferative activity against human CFPAC-1 cells assessed as cell growth inhibition incubated for 10 days; assay type: functional; conditions: CFPAC-1, 240 h, time 10 day; summary of the method: as §2
HeLa = assay: Antiproliferative activity against human HeLa cells assessed as cell growth inhibition incubated for 10 days; assay type: functional; conditions: 240 h, time 10 day
Summary of the method: (§3)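 Outsourced panel run in 384-well plates. Cells were grown in RPMI-1640/10% FBS or a special medium at 37°C, 5% CO2. Compound was added 24 h after seeding as a 10-point, 3.16-fold series in 0.1% DMSO. Medium was refreshed and cells re-dosed at 168 h, with a time-zero plate kept. At 240 h cells were fixed, nuclei stained and imaged. gIC50 is growth midway between untreated and time zero, from a 4-parameter fit.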

DOHH-2 = assay: Antiproliferative activity against human DOHH-2 cells assessed as cell growth inhibition incubated for 10 days; assay type: functional; conditions: DOHH-2, 240 h, time 10 day; summary of the method: as §3
HOS = assay: Antiproliferative activity against human HOS cells assessed as cell growth inhibition incubated for 10 days; assay type: functional; conditions: 240 h, time 10 day; summary of the method: as §3
COLO 320DM = assay: Antiproliferative activity against human Colo 320DM cells assessed as cell growth inhibition incubated for 10 days; assay type: functional; conditions: 240 h, time 10 day; summary of the method: as §3
FaDu = assay: Antiproliferative activity against human FaDu cells assessed as cell growth inhibition incubated for 10 days; assay type: functional; conditions: 240 h, time 10 day; summary of the method: as §3
Calu-1 = assay: Antiproliferative activity against human Calu-1 cells assessed as cell growth inhibition incubated for 10 days; assay type: functional; conditions: Calu-1, 240 h, time 10 day; summary of the method: as §3
Hs746T = assay: Antiproliferative activity against human Hs746T cells assessed as cell growth inhibition incubated for 10 days; assay type: functional; conditions: 240 h, time 10 day; summary of the method: as §1
ASPC1 = assay: Antiproliferative activity against human ASPC1 cells assessed as cell growth inhibition incubated for 10 days; assay type: functional; conditions: ASPC1, 240 h, time 10 day; summary of the method: as §2
NCI-H295R = assay: Antiproliferative activity against human NCI-H295R cells assessed as cell growth inhibition incubated for 10 days; assay type: functional; conditions: 240 h, time 10 day
Malme-3M = assay: Antiproliferative activity against human Malme-3M cells assessed as cell growth inhibition incubated for 10 days; assay type: functional; conditions: 240 h, time 10 day
[4] = Antiproliferative activity against human BC1 cell line assessed as cell growth inhibition incubated for 10 days; assay type: functional; conditions: BC1, 240 h, time 10 day; summary of the method: as §2
A-431 = assay: Antiproliferative activity against human A-431 cells assessed as cell growth inhibition incubated for 10 days; assay type: functional; conditions: A-431, 240 h, time 10 day; summary of the method: as §2
RCK8 = assay: Antiproliferative activity against human RCK8 cells assessed as reduction in cell viability; assay type: functional, cell-based
DMS-53 = assay: Antiproliferative activity against human DMS-53 cells assessed as cell growth inhibition incubated for 10 days; assay type: functional; conditions: DMS-53, 240 h, time 10 day; summary of the method: as §3
A673 = assay: Antiproliferative activity against human A673 cells assessed as cell growth inhibition incubated for 10 days; assay type: functional; conditions: A673, 240 h, time 10 day; summary of the method: as §2

inhibition [2]: Active
SMILES: CC(=O)N1CCC(Nc2cc(C(=O)NC[C@H](O)CN3CCc4ccccc4C3)ncn2)CC1 [PEMRAMETOSTAT]
Activity (MCF7): Active
inhibition (Z-138 [1]): Active
Activity (JeKo-1): inactive

GI50 (NCI-H446): 570 nM
GI50 (SW982): 56.7 nM
GI50 (SK-OV-3): 52.6 nM
GI50 (U-937): 49 nM
GI50 (SK-MEL-1): 38.7 nM
GI50 (SNU1): 1040 nM
GI50 (HeLa): 230 nM
GI50 (COLO 320DM): 82.5 nM
GI50 (Calu-1): 3050 nM
GI50 (ASPC1): 302 nM
GI50 (NCI-H295R): 10000 nM
GI50 (A-431): 549 nM
SMILES: O=C(NC[C@H](O)CN1CCc2ccccc2C1)c1ccnc(NC2CCC2)c1
GI50 (Hs 695T): 602 nM
GI50 (C-4-II): 266 nM
GI50 (CGTH-W-1): 82.2 nM
GI50 (YAPC): 168 nM
Activity (Z-138 [3]): Active
GI50 (ARH-77): 44.4 nM
GI50 (CAKI-1): 68.8 nM
GI50 (CFPAC-1): 52.3 nM
GI50 (DOHH-2): 157 nM
GI50 (HOS): 223 nM
GI50 (FaDu): 15.4 nM
GI50 (Hs746T): 171 nM
GI50 (Malme-3M): 265 nM
GI50 [4]: 69.6 nM
Activity (RCK8): Active
GI50 (DMS-53): 106 nM
GI50 (A673): 119 nM
